Results published in ChEMBL document CHEMBL2390921, “A novel benzazepinone sodium channel blocker with oral efficacy in a rat model of neuropathic pain” (Bioorg Med Chem Lett, 2013).

What was measured:
Rattus norvegicus [1] = experiment: Neurotoxicity in rat assessed as motor impairment at 30 to 100 mg/kg, po after 2 to 4 hrs by rotarod test; assay type: toxicity, organism-based; design: route oral; settings: in vivo
Summary of the method: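 Rats were trained on a rotarod for 3 min at 10 rpm, then given a single oral dose of test agent or vehicle and tested at 2 and 4 h post-dose. During testing the rod ran at 10 rpm for 60 s, then accelerated to 60 rpm. Time to fall after the start of acceleration was recorded. Impairment was defined as >20% reduction in latency.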

Rattus norvegicus [2] = experiment: Analgesic activity in po dosed rat spinal nerve ligation neuropathic pain model assessed as reversal of allodynia measured after 4 hrs; assay type: functional, organism-based
Summary of the method: (§1)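 Rat spinal nerve ligation model. Seven days after surgery, rats received a single oral dose (3, 10 or 30 mg/kg) of test agent or vehicle. Tactile allodynia was scored at 2, 4, 8 and 24 h post-dose with calibrated von Frey filaments using an up-down paradigm. Threshold is the force giving a 50% withdrawal rate. %MPE = (post-compound − post-SNL)/(pre-SNL − post-SNL) × 100, where 100% is full reversal.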

Rattus norvegicus [3] = experiment: Analgesic activity in rat spinal nerve ligation neuropathic pain model assessed as reversal of allodynia at 10 mg/kg, po measured at 24 hrs relative to control; assay type: functional; summary of the method: as §1
Rattus norvegicus [4] = experiment: Analgesic activity in rat spinal nerve ligation neuropathic pain model assessed as reversal of allodynia at 3 mg/kg, po measured at 24 hrs relative to control; assay type: functional; summary of the method: as §1
Rattus norvegicus [5] = experiment: Analgesic activity in rat spinal nerve ligation neuropathic pain model assessed as reversal of allodynia at 30 mg/kg, po measured at 4 hrs relative to control; assay type: functional; summary of the method: as §1
Rattus norvegicus [6] = experiment: Analgesic activity in rat spinal nerve ligation neuropathic pain model assessed as reversal of allodynia at 10 mg/kg, po measured at 4 hrs relative to control; assay type: functional; summary of the method: as §1
Rattus norvegicus [7] = experiment: Analgesic activity in rat spinal nerve ligation neuropathic pain model assessed as reversal of allodynia at 10 mg/kg, po measured at 2 hrs relative to control; assay type: functional; summary of the method: as §1
Rattus norvegicus [8] = experiment: Analgesic activity in rat spinal nerve ligation neuropathic pain model assessed as reversal of allodynia at 30 mg/kg, po measured at 2 hrs relative to control; assay type: functional; summary of the method: as §1
[9] = molecular target: Kappa-type opioid receptor (Homo sapiens) (UniProt P41145); experiment: Binding affinity to kappa opioid receptor (unknown origin) at 25 uM relative to control
Sequence of Kappa-type opioid receptor (Homo sapiens) (P41145 whole entry): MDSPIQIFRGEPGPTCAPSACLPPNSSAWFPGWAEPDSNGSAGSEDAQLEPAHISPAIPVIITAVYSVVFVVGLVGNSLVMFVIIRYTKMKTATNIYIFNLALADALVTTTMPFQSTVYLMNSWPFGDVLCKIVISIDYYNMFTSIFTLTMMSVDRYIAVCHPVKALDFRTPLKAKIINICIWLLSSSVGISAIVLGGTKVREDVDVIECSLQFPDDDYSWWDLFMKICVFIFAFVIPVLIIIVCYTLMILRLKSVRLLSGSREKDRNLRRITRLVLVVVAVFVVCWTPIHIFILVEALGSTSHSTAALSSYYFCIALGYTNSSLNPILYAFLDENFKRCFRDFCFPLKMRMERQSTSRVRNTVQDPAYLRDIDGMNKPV

[10] = molecular target: Sodium channel protein type 9 subunit alpha (Homo sapiens, UniProt Q15858); experiment: Binding affinity to inactivated state of human NaV1.7 channel assessed as inhibition of current evoked by 6 ms depolarizations to 0 mV from holding potential -70 mV at 3 uM by whole-cell patch clamp assay relative to vehicle-treated control
Sequence of Sodium channel protein type 9 subunit alpha (Q15858 whole entry, looked up): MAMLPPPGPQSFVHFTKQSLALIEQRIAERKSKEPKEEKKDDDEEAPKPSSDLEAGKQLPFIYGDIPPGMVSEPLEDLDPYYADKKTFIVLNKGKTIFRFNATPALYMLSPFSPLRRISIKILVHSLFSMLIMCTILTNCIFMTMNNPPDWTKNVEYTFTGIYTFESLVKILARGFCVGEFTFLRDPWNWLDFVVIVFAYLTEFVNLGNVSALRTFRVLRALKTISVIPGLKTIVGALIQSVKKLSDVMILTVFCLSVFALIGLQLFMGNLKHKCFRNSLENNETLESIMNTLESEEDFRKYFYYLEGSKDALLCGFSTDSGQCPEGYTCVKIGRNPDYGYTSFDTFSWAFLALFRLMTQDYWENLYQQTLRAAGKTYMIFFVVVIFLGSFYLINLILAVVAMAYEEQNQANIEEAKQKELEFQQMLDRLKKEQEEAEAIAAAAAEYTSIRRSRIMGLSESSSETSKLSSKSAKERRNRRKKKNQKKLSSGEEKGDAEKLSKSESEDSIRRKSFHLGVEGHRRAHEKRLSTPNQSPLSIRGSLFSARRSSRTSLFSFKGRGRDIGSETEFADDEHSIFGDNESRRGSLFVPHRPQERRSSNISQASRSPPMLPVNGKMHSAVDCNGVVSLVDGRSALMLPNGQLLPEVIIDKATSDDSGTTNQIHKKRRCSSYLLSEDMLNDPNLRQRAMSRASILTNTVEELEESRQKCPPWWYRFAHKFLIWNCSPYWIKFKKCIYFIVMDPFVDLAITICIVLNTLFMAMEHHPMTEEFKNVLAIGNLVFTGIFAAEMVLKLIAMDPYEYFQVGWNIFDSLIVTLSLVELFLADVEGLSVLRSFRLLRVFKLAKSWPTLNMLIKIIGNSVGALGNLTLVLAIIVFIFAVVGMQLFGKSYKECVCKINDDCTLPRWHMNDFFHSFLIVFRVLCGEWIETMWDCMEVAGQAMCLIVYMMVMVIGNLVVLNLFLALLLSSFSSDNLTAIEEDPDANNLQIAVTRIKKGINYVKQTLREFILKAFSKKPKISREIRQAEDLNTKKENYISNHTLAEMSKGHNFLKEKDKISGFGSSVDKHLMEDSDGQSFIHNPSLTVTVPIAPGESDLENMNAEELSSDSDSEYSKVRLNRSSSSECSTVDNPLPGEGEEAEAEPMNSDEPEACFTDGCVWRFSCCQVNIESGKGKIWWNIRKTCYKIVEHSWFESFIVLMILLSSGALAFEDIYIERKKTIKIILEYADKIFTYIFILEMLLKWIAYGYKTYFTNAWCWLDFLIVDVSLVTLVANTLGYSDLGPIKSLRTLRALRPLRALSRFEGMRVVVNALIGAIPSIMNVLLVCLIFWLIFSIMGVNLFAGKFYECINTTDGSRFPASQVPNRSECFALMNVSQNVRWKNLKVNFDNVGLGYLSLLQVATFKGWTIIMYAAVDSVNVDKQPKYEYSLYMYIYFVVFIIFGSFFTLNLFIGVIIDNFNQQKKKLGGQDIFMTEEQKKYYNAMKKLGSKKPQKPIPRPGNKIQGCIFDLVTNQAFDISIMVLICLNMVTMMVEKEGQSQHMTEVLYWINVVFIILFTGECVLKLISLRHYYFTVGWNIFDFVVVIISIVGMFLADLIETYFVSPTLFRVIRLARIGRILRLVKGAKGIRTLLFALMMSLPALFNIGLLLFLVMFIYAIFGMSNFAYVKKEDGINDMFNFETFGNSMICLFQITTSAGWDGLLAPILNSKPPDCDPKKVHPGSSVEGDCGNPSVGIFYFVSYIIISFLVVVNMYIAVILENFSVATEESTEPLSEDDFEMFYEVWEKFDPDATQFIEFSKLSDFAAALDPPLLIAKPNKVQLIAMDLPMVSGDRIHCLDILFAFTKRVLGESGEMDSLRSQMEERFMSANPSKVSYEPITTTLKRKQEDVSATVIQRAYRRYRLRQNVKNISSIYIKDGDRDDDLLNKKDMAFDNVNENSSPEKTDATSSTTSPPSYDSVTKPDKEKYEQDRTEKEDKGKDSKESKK

[11] = Plasma clearance in Sprague-Dawley rat at 3 mg/kg, po and 1 mg/kg, iv; assay type: ADME, organism-based
Summary of the method: (§2)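 Fasted male Sprague–Dawley rats (n = 3 per route) were dosed with 1.5 mg/mL solutions in PEG300/water or DMSO/PEG300/water, either 1.0 mg/kg iv via femoral-vein cannula or 3.0 mg/kg by oral gavage. Blood was sampled at 5 min (iv only), 15 and 30 min, and 1, 2, 4, 6 and 8 h. Plasma levels were measured by LC–MS/MS after acetonitrile protein precipitation.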

[12] = Half life in Sprague-Dawley rat at 3 mg/kg, po and 1 mg/kg, iv; assay type: ADME, organism-based; settings: in vivo; summary of the method: as §2
[13] = Oral bioavailability in Sprague-Dawley rat at 3 mg/kg; assay type: ADME, organism-based; settings: in vivo; summary of the method: as §2

O=C(N[C@H](Cc1ccccc1F)C(=O)N[C@@H]1CCc2c(F)c(F)cc(F)c2N(C2CC2)C1=O)C1CC1C(F)(F)F (stereo partly drawn)
Activity (Rattus norvegicus [1]): Non-toxic
Activity (Rattus norvegicus [2]): Dose-dependent effect
Activity (Rattus norvegicus [3]): 4%
Activity (Rattus norvegicus [4]): 1%
Activity (Rattus norvegicus [5]): 55%
Activity (Rattus norvegicus [6]): 39%
Activity (Rattus norvegicus [7]): 43%
Activity (Rattus norvegicus [8]): 62%
Activity [9]: < 50%
inhibition [10]: 48%
clearance [11]: 43 mL/min/kg
half-life [12]: 114 min
bioavailability [13]: 100%
